Assay results: ChEMBL document CHEMBL1129609, “Synthesis and antiviral activity evaluation of some new aminoadamantane derivatives. 2” (1996)
Values after ≈ are worked out from the molar mass of the structure shown.

Tests used:
Human alphaherpesvirus 1 [1] = test: Antiviral activity against HSV-1 virus infected HEF cell lines.; type: functional
Method in brief: (§1)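 Human embryonic fibroblasts, from embryonic lung or embryonic skin-muscle, infected with the virus. Endpoint is the minimum inhibitory concentration that reduces virus-induced cytopathicity by 50%. Values are averages of at least two separate experiments.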

[2] = tested on: Mammalian orthoreovirus 1; test: Antiviral activity against Reo 1 virus infected vero cell lines.; type: functional
Method in brief: (§2)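 Vero (African green monkey kidney), HeLa (human epithelial) or HEL (human embryonic lung) cell monolayers infected with the virus. Readout is the minimum inhibitory concentration that reduces virus-induced cytopathicity by 50%. Values are averages of at least two separate experiments.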

Human alphaherpesvirus 3 [3] = test: Antiviral activity against TK-VZV virus infected HEL cell lines.; type: functional; method in brief: as §2
MDCK [4] = test: Antiviral activity of compound was tested against morphology virus infec+ted MDCK cell lines.; type: functional; conditions: Canis lupus familiaris
[5] = tested on: Vesicular stomatitis virus; test: Antiviral activity against vesicular stomatitis virus infected HEF cell lines.; type: functional; method in brief: as §1
CCRF-CEM = test: Cytotoxicity against CEM cell lines.; type: functional; conditions: Homo sapiens
Coxsackievirus B4 [6] = test: Antiviral activity against Coxsackie B4 virus infected vero cell lines.; type: functional; conditions: Enterovirus B; method in brief: as §2
Human respirovirus 3 = test: Antiviral activity against parainfluenza 3 virus infected Vero cell lines.; type: functional; method in brief: as §2
[7] = tested on: Human immunodeficiency virus 1; test: Antiviral activity against HIV-1 virus infected CEM cell lines.; type: functional, CCRF-CEM
Vaccinia virus = test: Antiviral activity against vaccinia virus infected HEF cell lines.; type: functional; conditions: Orthopoxvirus vaccinia; method in brief: as §1
HEF = test: Effects on cell morphology of HEF cell lines.; type: functional; conditions: Homo sapiens
Method in brief: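 Human embryonic skin-muscle fibroblasts were examined under the microscope for changes in normal cell morphology. The value is the minimum concentration causing a microscopically detectable alteration, averaged from at least two separate experiments.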

HeLa = test: Effects on cell morphology of HeLa cell lines.; type: functional; conditions: Homo sapiens
Method in brief: (§3)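 HeLa (human epithelial) or Vero (African green monkey kidney) cells were examined under the microscope for changes in normal morphology. The value is the minimum concentration causing a detectable alteration, averaged from at least two separate experiments.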

Sindbis virus = test: Antiviral activity against sindbis virus infected Vero cell lines.; type: functional; method in brief: as §2
Vero = test: Effects on cell morphology of Vero cell lines.; type: functional; conditions: Chlorocebus sabaeus; method in brief: as §3
Human alphaherpesvirus 3 [8] = test: Antiviral activity against TK+VZV virus infected HEL cell lines.; type: functional; method in brief: as §2
Human betaherpesvirus 5 = test: Antiviral activity against HCMV virus infected HEL cell lines.; type: functional; method in brief: as §2
[9] = tested on: Vesicular stomatitis virus; test: Antiviral activity against vesicular stomatitis virus infected HeLa cell lines.; type: functional; method in brief: as §2
[10] = Antiviral activity against influenza A,H3N2 virus infected MDCK cell lines.; type: functional
Enterovirus C = test: Antiviral activity against polio 1 virus infected HeLa cell lines.; type: functional; method in brief: as §2
Semliki Forest virus = test: Antiviral activity against Semliki forest virus infected Vero cell lines.; type: functional; method in brief: as §2
[11] = Antiviral activity against influenza A,H2N2 virus infected MDCK cell lines.; type: functional
Coxsackievirus B4 [12] = test: Antiviral activity against Coxsackie B4 virus infected HeLa cell lines.; type: functional; conditions: Enterovirus B; method in brief: as §2
MDCK [13] = test: Antiviral activity tested against influenza A,H1N1 virus infected MDCK cell lines.; type: functional; conditions: Canis lupus familiaris
Human alphaherpesvirus 1 [14] = test: Antiviral activity against TK-HSV-1 virus infected HEF cell lines.; type: functional; method in brief: as §1
Influenza B virus = test: Antiviral activity against influenza B virus infected MDCK cell lines.; type: functional
Human alphaherpesvirus 2 = test: Antiviral activity against HSV-2 virus infected HEF cell lines.; type: functional; method in brief: as §1
HEL = test: Inhibition of HEL cell proliferation.; type: functional; conditions: Homo sapiens
Method in brief: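 Human embryonic lung fibroblasts were used for the proliferation assay. The value is the concentration that reduces cell proliferation by 50%, averaged from at least two separate experiments.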

[15] = tested on: Human immunodeficiency virus 2; test: Antiviral activity against HIV-2 virus infected CEM cell lines.; type: functional, CCRF-CEM

With C1COCC2(N1)C1CC3CC(C1)CC2C3 (stereo not given) the MIC50 (Human alphaherpesvirus 1 [1]) was greater than 200 mg/L, the MIC50 [2] was greater than 400 mg/L and the MIC50 (Human alphaherpesvirus 3 [3]) was greater than 50 mg/L. For the same compound, the MIC50 (MDCK [4]) was greater than 250 mg/L, the MIC50 [5] was greater than 200 mg/L and the MIC50 (CCRF-CEM) was greater than 200 mg/L. It also gave an MIC50 (Coxsackievirus B4 [6]) greater than 400 mg/L, an MIC50 (Human respirovirus 3) greater than 400 mg/L and an MIC50 [7] of 158 mg/L (≈ 762 µM). The MIC50 (Vaccinia virus) was greater than 200 mg/L, the MIC50 (HEF) was greater than 200 mg/L and the MIC50 (HeLa) was greater than 400 mg/L. For the same compound, the MIC50 (Sindbis virus) was greater than 400 mg/L, the MIC50 (Vero) was greater than 400 mg/L and the MIC50 (Human alphaherpesvirus 3 [8]) was greater than 50 mg/L. For the same compound, the MIC50 (Human betaherpesvirus 5) was greater than 50 mg/L, the MIC50 [9] was greater than 400 mg/L and the MIC50 [10] was 13 mg/L (≈ 62.7 µM). The MIC50 (Enterovirus C) was greater than 400 mg/L, the MIC50 (Semliki Forest virus) was greater than 400 mg/L and the MIC50 [11] was 1.7 mg/L (≈ 8.2 µM). It also gave an MIC50 (Coxsackievirus B4 [12]) greater than 400 mg/L, an MIC50 (MDCK [13]) of 29 mg/L (≈ 140 µM) and an MIC50 (Human alphaherpesvirus 1 [14]) greater than 200 mg/L. It also gave an MIC50 (Influenza B virus) of 20 mg/L (≈ 96.5 µM), an MIC50 (Human alphaherpesvirus 2) greater than 200 mg/L and an MIC50 (HEL) greater than 50 mg/L. The MIC50 [15] was greater than 200 mg/L.
Compound CCCCN1CCCC1C12CC3CC(CC(C3)C1)C2 (stereo not given) has an MIC50 (Human alphaherpesvirus 1 [1]) greater than 40 mg/L, an MIC50 [2] greater than 100 mg/L and an MIC50 (Human alphaherpesvirus 3 [3]) greater than 20 mg/L. For the same compound, the MIC50 (MDCK [4]) was 250 mg/L (≈ 956 µM), the MIC50 [5] was greater than 40 mg/L and the MIC50 (CCRF-CEM) was 74 mg/L (≈ 283 µM). For the same compound, the MIC50 (Coxsackievirus B4 [6]) was greater than 100 mg/L, the MIC50 (Human respirovirus 3) was greater than 100 mg/L and the MIC50 [7] was greater than 40 mg/L. It also gave an MIC50 (Vaccinia virus) greater than 40 mg/L, an MIC50 (HEF) of 100 mg/L (≈ 382 µM) and an MIC50 (HeLa) of 200 mg/L (≈ 765 µM). It also gave an MIC50 (Sindbis virus) greater than 100 mg/L, an MIC50 (Vero) greater than 200 mg/L and an MIC50 (Human alphaherpesvirus 3 [8]) greater than 50 mg/L. It also gave an MIC50 (Human betaherpesvirus 5) greater than 50 mg/L, an MIC50 [9] greater than 100 mg/L and an MIC50 [10] greater than 100 mg/L. For the same compound, the MIC50 (Enterovirus C) was greater than 100 mg/L, the MIC50 (Semliki Forest virus) was greater than 100 mg/L and the MIC50 [11] was 44.5 mg/L (≈ 170 µM). For the same compound, the MIC50 (Coxsackievirus B4 [12]) was greater than 100 mg/L, the MIC50 (MDCK [13]) was 4 mg/L (≈ 15.3 µM) and the MIC50 (Human alphaherpesvirus 1 [14]) was greater than 40 mg/L. It also gave an MIC50 (Influenza B virus) greater than 80 mg/L, an MIC50 (Human alphaherpesvirus 2) greater than 40 mg/L and an MIC50 (HEL) greater than 50 mg/L. The MIC50 [15] was greater than 40 mg/L.
For NC1(C23CC4CC(CC(C4)C2)C3)CCCC1, the MIC50 (Human alphaherpesvirus 1 [1]) was greater than 10 mg/L, the MIC50 [2] was greater than 10 mg/L and the MIC50 (Human alphaherpesvirus 3 [3]) was greater than 20 mg/L. The MIC50 (MDCK [4]) was greater than 250 mg/L, the MIC50 [5] was greater than 10 mg/L and the MIC50 (CCRF-CEM) was 18 mg/L (≈ 82.1 µM). The MIC50 (Coxsackievirus B4 [6]) was greater than 10 mg/L, the MIC50 (Human respirovirus 3) was greater than 10 mg/L and the MIC50 [7] was greater than 8 mg/L. The MIC50 (Vaccinia virus) was greater than 10 mg/L, the MIC50 (HEF) was 40 mg/L (≈ 182 µM) and the MIC50 (HeLa) was 100 mg/L (≈ 456 µM). For the same compound, the MIC50 (Sindbis virus) was greater than 10 mg/L, the MIC50 (Vero) was greater than 400 mg/L and the MIC50 (Human alphaherpesvirus 3 [8]) was greater than 20 mg/L. For the same compound, the MIC50 (Human betaherpesvirus 5) was greater than 20 mg/L, the MIC50 [9] was greater than 40 mg/L and the MIC50 [10] was 6 mg/L (≈ 27.4 µM). It also gave an MIC50 (Enterovirus C) greater than 40 mg/L, an MIC50 (Semliki Forest virus) greater than 10 mg/L and an MIC50 [11] of 2.5 mg/L (≈ 11.4 µM). It also gave an MIC50 (Coxsackievirus B4 [12]) greater than 40 mg/L, an MIC50 (MDCK [13]) greater than 64 mg/L and an MIC50 (Human alphaherpesvirus 1 [14]) greater than 10 mg/L. For the same compound, the MIC50 (Influenza B virus) was 20 mg/L (≈ 91.2 µM), the MIC50 (Human alphaherpesvirus 2) was greater than 10 mg/L and the MIC50 (HEL) was greater than 50 mg/L. For the same compound, the MIC50 [15] was greater than 8 mg/L.
Compound NC12CC3CC(CC(C3)C1)C2 [AMANTADINE] has an MIC50 (MDCK [4]) greater than 250 mg/L, an MIC50 [11] of 0.8 mg/L (≈ 5.29 µM) and an MIC50 (MDCK [13]) of 48 mg/L (≈ 317 µM).
Nc1nc2c(ncn2COC(CO)CO)c(=O)[nH]1 [GANCICLOVIR] gave an MIC50 (Human alphaherpesvirus 1 [1]) greater than 200 mg/L, an MIC50 [5] greater than 100 mg/L and an MIC50 (Vaccinia virus) greater than 100 mg/L. The MIC50 (HEF) was greater than 100 mg/L, the MIC50 (Human betaherpesvirus 5) was 0.7 mg/L (≈ 2.74 µM) and the MIC50 (Human alphaherpesvirus 1 [14]) was 0.02 mg/L (≈ 0.0784 µM). For the same compound, the MIC50 (Human alphaherpesvirus 2) was 0.002 mg/L (≈ 0.00784 µM).
Work on NC(=O)c1ncn([C@@H]2O[C@H](CO)[C@@H](O)[C@H]2O)n1 [RIBAVIRIN] yielded an MIC50 (Human alphaherpesvirus 1 [1]) greater than 200 mg/L, an MIC50 [2] of 70 mg/L (≈ 287 µM) and an MIC50 (MDCK [4]) greater than 250 mg/L. It also gave an MIC50 [5] of 20 mg/L (≈ 81.9 µM), an MIC50 (Coxsackievirus B4 [6]) greater than 400 mg/L and an MIC50 (Human respirovirus 3) of 150 mg/L (≈ 614 µM). It also gave an MIC50 (Vaccinia virus) of 20 mg/L (≈ 81.9 µM), an MIC50 (HEF) of 400 mg/L (≈ 1640 µM) and an MIC50 (HeLa) greater than 400 mg/L. It also gave an MIC50 (Sindbis virus) greater than 400 mg/L, an MIC50 (Vero) greater than 400 mg/L and an MIC50 [9] of 20 mg/L (≈ 81.9 µM). It also gave an MIC50 [10] of 5.6 mg/L (≈ 22.9 µM), an MIC50 (Enterovirus C) of 20 mg/L (≈ 81.9 µM) and an MIC50 (Semliki Forest virus) greater than 400 mg/L. For the same compound, the MIC50 [11] was 48.7 mg/L (≈ 199 µM), the MIC50 (Coxsackievirus B4 [12]) was 10 mg/L (≈ 40.9 µM) and the MIC50 (MDCK [13]) was 19 mg/L (≈ 77.8 µM). For the same compound, the MIC50 (Human alphaherpesvirus 1 [14]) was greater than 200 mg/L, the MIC50 (Influenza B virus) was 2.4 mg/L (≈ 9.83 µM) and the MIC50 (Human alphaherpesvirus 2) was greater than 200 mg/L.
In the case of CC(N)C12CC3CC(CC(C3)C1)C2 (stereo not given) [RIMANTADINE], the MIC50 (MDCK [4]) is reported as 250 mg/L (≈ 1390 µM), the MIC50 [10] is reported as greater than 12 mg/L and the MIC50 [11] is reported as less than 0.14 mg/L. It also gave an MIC50 (MDCK [13]) of 28 mg/L (≈ 156 µM) and an MIC50 (Influenza B virus) greater than 20 mg/L.
